Tests used:
[1] = Plasma protein binding in human; assay type: ADME, cell-free; conditions: read-out: PPB (converted)
[2] = Cmax in fasted female cynomolgus monkey at 9 mg/kg, po administered as single dose; assay type: ADME, organism-based, Macaca fascicularis; parameters: dose 9 mg/kg, route oral; conditions: in vivo
[3] = Volume of distribution in male Crl:CD(SD) rat at 0.5 mg/kg, iv; assay type: ADME, organism-based; conditions: in vivo
How it was run: (§1)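 Single-dose PK: i.v. and oral dosing in Crl:CD(SD) rats and beagle dogs, plus a pilot oral nasogastric study in Cynomolgus monkeys using a Type IV lipid formulation. Rat i.v. vehicle was 80% cosolvent. Monkeys were fasted from 2 h before until 2 h after dosing, n=3 per sex. Rats also received [14C]-labelled compound orally at 50 mg/kg, with total radioactivity followed. Parameters are means; monkey values are medians.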

[4] = Terminal elimination half life in female Crl:CD(SD) rat at 0.5 mg/kg, iv; assay type: ADME, organism-based; conditions: in vivo, read-out: beta t1/2 (converted); how it was run: as §1
[5] = system: Rattus norvegicus; assay: Anxiolytic activity in po dosed Wistar rat assessed as reduction in ultrasonic vocalization; assay type: functional
[6] = Cmax in male Crl:CD(SD) rat at 4.5 mg/kg, po; assay type: ADME, organism-based; parameters: dose 4.5 mg/kg, route oral; conditions: in vivo
[7] = target: Metabotropic glutamate receptor 5 (Homo sapiens, UniProt P41594); assay: Displacement of [3H]M-MPEP from recombinant human mGluR5a expressed in human A18 cell membrane homogenate
Chain of Metabotropic glutamate receptor 5 (P41594 whole entry, the tested form may be a part): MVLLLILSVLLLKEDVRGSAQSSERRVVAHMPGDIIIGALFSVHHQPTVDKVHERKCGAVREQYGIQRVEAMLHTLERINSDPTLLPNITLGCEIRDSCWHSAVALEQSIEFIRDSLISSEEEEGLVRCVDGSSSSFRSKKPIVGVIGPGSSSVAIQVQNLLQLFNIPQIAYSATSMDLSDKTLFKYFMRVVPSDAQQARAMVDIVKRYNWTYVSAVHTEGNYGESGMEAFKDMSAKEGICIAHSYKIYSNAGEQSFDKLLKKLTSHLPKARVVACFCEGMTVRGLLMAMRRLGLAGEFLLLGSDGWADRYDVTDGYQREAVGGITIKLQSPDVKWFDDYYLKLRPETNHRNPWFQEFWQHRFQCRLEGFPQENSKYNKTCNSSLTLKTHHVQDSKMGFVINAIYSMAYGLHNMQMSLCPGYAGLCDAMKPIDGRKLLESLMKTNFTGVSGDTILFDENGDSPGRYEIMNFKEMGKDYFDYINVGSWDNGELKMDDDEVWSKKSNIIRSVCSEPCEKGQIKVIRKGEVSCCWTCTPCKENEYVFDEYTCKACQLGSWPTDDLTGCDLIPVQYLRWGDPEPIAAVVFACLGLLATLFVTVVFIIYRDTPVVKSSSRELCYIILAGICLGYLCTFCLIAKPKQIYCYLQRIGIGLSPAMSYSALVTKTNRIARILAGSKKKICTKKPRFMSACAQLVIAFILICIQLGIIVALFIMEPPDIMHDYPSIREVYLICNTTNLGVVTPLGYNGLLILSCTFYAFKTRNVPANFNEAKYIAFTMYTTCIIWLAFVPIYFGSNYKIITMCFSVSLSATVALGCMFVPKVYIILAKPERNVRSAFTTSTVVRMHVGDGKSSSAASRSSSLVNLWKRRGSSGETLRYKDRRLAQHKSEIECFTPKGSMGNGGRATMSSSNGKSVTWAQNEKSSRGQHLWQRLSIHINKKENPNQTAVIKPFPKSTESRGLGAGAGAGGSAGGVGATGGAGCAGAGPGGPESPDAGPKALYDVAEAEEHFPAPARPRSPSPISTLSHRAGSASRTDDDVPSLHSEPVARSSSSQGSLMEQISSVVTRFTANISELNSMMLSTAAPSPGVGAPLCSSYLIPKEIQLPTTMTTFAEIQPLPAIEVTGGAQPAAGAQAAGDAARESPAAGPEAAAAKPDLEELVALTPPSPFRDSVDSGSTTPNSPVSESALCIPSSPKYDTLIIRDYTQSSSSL

[8] = AUC in female beagle dog at 0.5 mg/kg, iv administered as infusion; assay type: ADME, organism-based, Canis lupus familiaris; conditions: in vivo
[9] = system: Liver; assay: Intrinsic clearance in human liver microsomes at 2.5 uM assessed per gram of liver; assay type: ADME, microsome

fraction unbound [1]: 0.0039 | Cmax [2]: 33 nM | Vd [3]: 12.4 L/kg | half-life [4]: 7.79 h | Cmax [6]: 369 nM | Ki [7]: 4.9 nM | AUC [8]: 2.22 µM·h | CLint [9]: 0.31 mL/min/g
SMILES: N#Cc1cccc(S(=O)(=O)c2cnc3cc(F)ccc3c2-c2ccc(Cl)cc2)c1
Activity [5]: Dose-dependent effect | ED50 [5]: 1.5 mg/kg

— ChEMBL document CHEMBL4007421, “Discovery and Preclinical Characterization of 3-((4-(4-Chlorophenyl)-7-fluoroquinoline-3-yl)sulfonyl)benzonitrile, a Novel Non-acetylenic Metabotropic Glutamate Receptor 5 (mGluR5) Negative Allosteric Modulator for Psychiatric Indications” (J Med Chem, 2017)
